Where “and” joins values, the source holds several entries; their conditions need not be identical. Equal entries are not always repeated. Where two headings read alike, the source gives them in different places. Each block holds one compound with its values, some of them ahead of it.
Experiments:
[1] = type: in vivo, human; settings: for Cmin / AUC / Cmax / concentration at 24 h / half-life: geometric mean (95% CI); for AUC / Cmax / concentration at 24 h / half-life: both, human, plasma, oral; for AUC: AUC0–τ; for concentration at 24 h: Cτ
How it was run: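 Healthy adults took 50 mg oral dolutegravir once daily with a morning moderate-fat meal, alone for 5 days. They then continued for 10 days with boceprevir 800 mg or telaprevir 750 mg three times daily, with no washout. Plasma was assayed by validated LC-MS/MS. Noncompartmental parameters used actual sampling times, with Cτ taken at 24 h postdose. Log-transformed AUC0–τ, Cmax and Cτ were analysed by mixed-model ANOVA (subject random, treatment fixed). Results were given as GLS mean ratios with 95% CI versus dolutegravir alone.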

[2] = Safety: adverse events in healthy adult subjects; type: in vivo, human; settings: dolutegravir n = 32, combinations n = 16 each
How it was run: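 Healthy adults aged 18–65 were randomised into two cohorts of 16. Period 1: 50 mg dolutegravir once daily for 5 days. Period 2, with no washout: Cohort 1 added boceprevir 800 mg three times daily, Cohort 2 added telaprevir 750 mg three times daily, both for 10 days. Doses were given with moderate-fat meals (30% fat, 600 calories). Adverse events were recorded and graded for intensity and drug relatedness.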

[3] = previous dolutegravir clinical studies; cited from earlier work
[4] = type: in vivo, human; settings: Cohort 1, boceprevir 800 mg every 8 h + dolutegravir 50 mg once daily (n = 15); geometric mean (%CVb)
How it was run: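 Cohort 1 took 800 mg oral boceprevir three times daily with 50 mg dolutegravir daily for 10 days, with moderate-fat meals. Plasma was acidified with phosphoric acid, and the stereoisomers were extracted by solid-phase extraction. Analysis was LC-MS/MS with heated nebulizer, positive ion mode, calibrated 0.0052–5.2 and 0.0048–4.8 μg ml−1. Parameters came from noncompartmental steady-state analysis, reported as geometric means (%CVb) and median Tmax, and were compared with label values without statistics.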

[5] = cited from earlier work
[6] = type: in vivo, human; settings: Cohort 2, telaprevir 750 mg every 8 h + dolutegravir 50 mg once daily (n = 15)
How it was run: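 Cohort 2 took 750 mg oral telaprevir three times daily with 50 mg dolutegravir daily for 10 days, with moderate-fat meals. Plasma was acidified with phosphoric acid, and (S)-telaprevir was extracted by supported liquid extraction. Analysis was LC-MS/MS with TurboIonSpray, positive ion mode, calibrated 0.1–20 μg ml−1. Steady-state parameters came from noncompartmental analysis and were compared with label data without formal statistics.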

[7] = cited from earlier work; remark: listed apart in the source
[8] = Cohort 1, dolutegravir 50 mg once daily + boceprevir 800 mg every 8 h, Period 2 (n = 13)
[9] = Cohort 1, dolutegravir + boceprevir vs. dolutegravir
[10] = Cohort 2, dolutegravir 50 mg once daily + telaprevir 750 mg every 8 h, Period 2 (n = 15)
[11] = Cohort 2, dolutegravir + telaprevir vs. dolutegravir
[12] = 50 mg, Cohort 1, dolutegravir 50 mg once daily alone, Period 1 (n = 16)
[13] = 50 mg, Cohort 2, dolutegravir 50 mg once daily alone, Period 1 (n = 16)
[14] = coadministration with telaprevir vs dolutegravir alone
[15] = Boceprevir alone, historical, ref Boceprevir package insert, 2013
[16] = Telaprevir alone, historical, ref Telaprevir package insert, 2013

Cmin [1, 8]: 1.36 (1.10, 1.68) μg ml^−1
Cmin ([1]; Cohort 1, dolutegravir 50 mg once daily alone, Period 1 (n = 16)): 1.00 (0.79, 1.25) μg ml^−1
AUC0–τ GLS mean ratio (95% CI) [1, 9]: 1.07 (0.924, 1.234)
Cmax GLS mean ratio (95% CI) [1, 9]: 1.05 (0.941, 1.176)
Cmin GLS mean ratio (95% CI) [1, 9]: 1.36 (1.106, 1.684)
Cτ GLS mean ratio (95% CI) [1, 9]: 1.08 (0.878, 1.329)
t1/2 GLS mean ratio (95% CI) [1, 9]: 1.05 (0.940, 1.166)
Cmin [1, 10]: 2.03 (1.73, 2.38) μg ml^−1
Cmin ([1]; Cohort 2, dolutegravir 50 mg once daily alone, Period 1 (n = 16)): 1.18 (0.96, 1.46) μg ml^−1
AUC0–τ GLS mean ratio (95% CI) [1, 11]: 1.25 (1.183, 1.327)
Cmax GLS mean ratio (95% CI) [1, 11]: 1.19 (1.096, 1.282)
Cmin GLS mean ratio (95% CI) [1, 11]: 1.76 (1.570, 1.963)
Cτ GLS mean ratio (95% CI) [1, 11]: 1.37 (1.274, 1.468)
t1/2 GLS mean ratio (95% CI) [1, 11]: 1.18 (1.061, 1.305)
AUC [1, 12]: 61500 ng·h/mL
AUC [1, 13]: 68900 ng·h/mL
Cmax [1, 12]: 4620 ng/mL
Cmax [1, 13]: 4990 ng/mL
concentration at 24 h [1, 12]: 1310 ng/mL
concentration at 24 h [1, 13]: 1590 ng/mL
half-life ([1]; 50 mg, t1/2, Cohort 1, dolutegravir 50 mg once daily alone, Period 1 (n = 16)): 13.2 h
half-life ([1]; 50 mg, t1/2, Cohort 2, dolutegravir 50 mg once daily alone, Period 1 (n = 16)): 14.5 h
AUC [1, 8]: 65300 ng·h/mL
AUC [1, 10]: 84200 ng·h/mL
Cmax [1, 8]: 4820 ng/mL
Cmax [1, 10]: 5810 ng/mL
concentration at 24 h [1, 8]: 1400 ng/mL
concentration at 24 h [1, 10]: 2090 ng/mL
half-life ([1]; t1/2, Cohort 1, dolutegravir 50 mg once daily + boceprevir 800 mg every 8 h, Period 2 (n = 13)): 13.8 h
half-life ([1]; t1/2, Cohort 2, dolutegravir 50 mg once daily + telaprevir 750 mg every 8 h, Period 2 (n = 14)): 16.7 h
change (increase) in dolutegravir Cτ ([1]; coadministration with boceprevir vs dolutegravir alone): 8% and < 10%
increase in dolutegravir AUC0–τ [1, 14]: 25%
increase in dolutegravir Cmax [1, 14]: 19%
increase in dolutegravir Cτ [1, 14]: 37%
change in dolutegravir exposure ([1]; with boceprevir): 7%
change in dolutegravir exposure ([1]; with telaprevir): 25%
SMILES: C[C@@H]1CCO[C@H]2Cn3cc(C(=O)NCc4ccc(F)cc4F)c(=O)c(O)c3C(=O)N12 [Dolutegravir]
All adverse events: Abdominal pain [2]: 0 n (%)
All adverse events: Anal haemorrhage [2]: 0 n (%)
All adverse events: Anorectal discomfort [2]: 0 n (%)
All adverse events: Any adverse event [2]: 4 (13) n (%)
All adverse events: Dysgeusia [2]: 0 n (%)
All adverse events: Haemorrhoids [2]: 0 n (%)
All adverse events: Headache [2]: 2 (6) n (%)
All adverse events: Maculopapular rash [2]: 1 (3) n (%)
Drug-related adverse events: Abdominal pain [2]: 0 n (%)
Drug-related adverse events: Any adverse event [2]: 2 (6) n (%)
Drug-related adverse events: Dysgeusia [2]: 0 n (%)
Drug-related adverse events: Headache [2]: 1 (3) n (%)
Drug-related adverse events: Maculopapular rash [2]: 1 (3) n (%)
Subjects withdrawn because of AEs [2]: 0 n (%)
Elevated alanine aminotransferase, frequency [3]: <1–2 % of subjects

Cmin [4]: 0.07 (23) μg ml^−1
Cτ [4]: 0.08 (35) μg ml^−1
SMILES: CC(C)(C)NC(=O)N[C@H](C(=O)N1C[C@H]2[C@@H]([C@H]1C(=O)NC(CC1CCC1)C(=O)C(N)=O)C2(C)C)C(C)(C)C (stereo partly shown) [Boceprevir, boceprevir]
AUC0–τ [5, 15]: 5408 ng·h/mL
Cmax [5, 15]: 1723 ng/mL
Cmin [5, 15]: 80 ng/mL
half-life [5]: 3 to 4 h

Cmin ([6]; geometric mean (%CVb)): 1.72 (25) μg ml^−1
Cτ ([6]; geometric mean (%CVb)): 1.75 (26) μg ml^−1
Tmax ([6]; median (range)): 3.00 (2.0, 4.0) h
SMILES: CCC[C@H](NC(=O)[C@@H]1[C@H]2CCC[C@H]2CN1C(=O)[C@@H](NC(=O)[C@@H](NC(=O)c1cnccn1)C1CCCCC1)C(C)(C)C)C(=O)C(=O)NC1CC1 [Telaprevir, telaprevir]
AUC0–τ [7, 16]: 22300 ng·h/mL
Cmax [7, 16]: 3510 ng/mL
Cmin [7, 16]: 2030 ng/mL
half-life [7]: 9 to 10 h
